1 molecule from ChEMBL document CHEMBL4017491, “Phthalazino[1,2-b]quinazolinones as p53 Activators: Cell Cycle Arrest, Apoptotic Response and Bak-Bcl-xl Complex Reorganization in Bladder Cancer Cells” (J Med Chem, 2017) can be followed below.

One series relates to PC-3. The series can be described thus: Antiproliferative activity against p53 null human PC3 cells by MTT assay. It counts as functional, cell-based. A digest of the protocol:
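Cell lines cultured in RPMI 1640 with 10% FBS. Viability read by MTT (5 mg/mL, 4 h at 37 °C), with formazan dissolved in DMSO and absorbance taken at 490 nm. Viability (%) = A490 treated / A490 control × 100. IC50 taken from dose-response curves, from three independent experiments each run in triplicate.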

The subject of series [1] is T-24. The series can be described thus: Cell cycle arrest in human T24 cells assessed as reduction in cell size at 5 uM after 48 hrs by FACS analysis relative to control. On the set-up: scale not given: the % may be the effect or the level left. It counts as functional. A digest of the protocol: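 T24 cells treated for 48 h with 5 μM or DMSO, then ethanol-fixed and PI-stained. Relative cell size taken as mean forward scatter (FSC-H) by flow cytometry, compared with control.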

The subject of series [2] is T-24. The series can be described thus: Effect on cell cycle distribution in human T24 cells assessed as late necrotic cells at 5 uM after 1 hr by Annexin V-FITC/propidium iodide staining based FACS analysis (reference value: 1.71%). It counts as functional.
In series [3] the test system is HepG2. The series is described as follows: Antitumor activity against human HepG2 cells xenografted in BALB/C nude mouse assessed as tumor growth inhibition at 12 mg/kg, ip administered every 2 days for 16 days relative to control. The series is classed as functional. The following applies: read-out: TGI. A digest of the protocol:
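Male BALB/c nude mice, 6 weeks old, given subcutaneous flank injections of 5 × 10^6 HepG2 cells. Mice with 80−200 mm3 tumors randomized, n = 6 per group, and dosed ip every other day with 6 or 12 mg/kg. Vehicle 5% DMSO in saline; HCPT 6 mg/kg as positive control. Tumor volume (lw²/2) and body weight measured three times weekly.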

For series [4], the system named is T-24. The series is described as follows: Induction of apoptosis in human T24 cells assessed as live cells at 1 uM by Annexin V-FITC/propidium iodide based flow cytometric analysis (reference value: 89.5%). The series is classed as functional.
The test system of a further series is Mus musculus. The series can be described thus: Toxicity in BALB/C nude mouse xenografted with human HepG2 cells assessed as change in body weight at 6 mg/kg, ip administered every 2 days for 16 days. The series is classed as organism-based. The following applies: in vivo. A digest of the protocol:
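HepG2-xenografted male BALB/C nude mice treated ip at 6 mg/kg every 2 days; vehicle was 5% DMSO in saline. Body weight recorded three times weekly and at the end of treatment.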

Series [5] deals with T-24. The series can be described thus: Effect on cell cycle distribution in human T24 cells assessed as early apoptotic cells at 1 uM after 1 hr by Annexin V-FITC/propidium iodide staining based FACS analysis relative to control. The series is classed as functional.
For series [6], the system named is T-24. The series can be described thus: Induction of apoptosis in human T24 cells assessed as live cells at 10 uM by Annexin V-FITC/propidium iodide based flow cytometric analysis (reference value: 89.5%). It counts as functional.
The subject of series [7] is T-24. The series can be described thus: Induction of apoptosis in human T24 cells assessed as activation of caspase-3 at 1 uM by FITC-DEVD-FMK based flow cytometric analysis (reference value: 2.8%).
The subject of series [8] is J82. The series is described as follows: Cell cycle arrest in human J82 cells assessed as accumulation at G2 phase at 10 uM after 48 hrs by propidium iodide staining based FACS analysis (reference value: 10.92 %). It counts as functional. A digest of the protocol: (§1)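 Cells treated with 1−10 μM for 48 h, trypsinized, and fixed in 70% ethanol. Stained with 50 μg/mL propidium iodide and phase distribution analyzed by flow cytometry. Mean ± SD from three independent measurements.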

Series [9] deals with T-24. The series can be described thus: Induction of apoptosis in human T24 cells assessed as late apoptotic cells at 10 uM by Annexin V-FITC/propidium iodide based flow cytometric analysis (reference value: 0.193%). The series is classed as functional.
In series [10] the test system is T-24. The series is described as follows: Induction of apoptosis in human T24 cells assessed as late apoptotic cells at 1 uM by Annexin V-FITC/propidium iodide based flow cytometric analysis (reference value: 0.193%). The series is classed as functional.
In series [11] the target is Cellular tumor antigen p53 (Homo sapiens) (UniProt P04637). The series is described as follows: Activation of p53 in human T24 cells assessed as decrease in MDM2 protein level up to 10 uM after 24 hrs by Western blot analysis. It counts as cell-based. A digest of the protocol: (§2)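 T24 cells, 3 × 10^5 per well, grown to 85−95% confluence, then exposed to 0−10 μM for 24 h. Whole-cell extracts in sample buffer run on SDS-polyacrylamide gels and transferred to nitrocellulose. Blots probed with primary antibodies and AP-linked anti-rabbit IgG, detected by ECL. Blots stripped and reprobed for β-actin as loading control.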
Chain of Cellular tumor antigen p53 (Homo sapiens) (P04637 whole entry, looked up): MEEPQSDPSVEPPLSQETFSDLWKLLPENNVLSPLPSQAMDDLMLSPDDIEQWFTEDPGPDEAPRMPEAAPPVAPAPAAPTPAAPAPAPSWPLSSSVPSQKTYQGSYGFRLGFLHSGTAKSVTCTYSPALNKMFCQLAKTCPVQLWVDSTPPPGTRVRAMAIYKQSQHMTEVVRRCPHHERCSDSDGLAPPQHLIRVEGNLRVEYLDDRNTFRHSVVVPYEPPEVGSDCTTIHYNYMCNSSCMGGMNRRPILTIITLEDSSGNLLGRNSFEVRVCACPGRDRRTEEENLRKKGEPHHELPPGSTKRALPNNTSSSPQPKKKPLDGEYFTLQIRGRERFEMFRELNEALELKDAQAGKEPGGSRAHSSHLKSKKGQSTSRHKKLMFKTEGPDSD

For series [12], the system named is T-24. The series is described as follows: Induction of apoptosis in human T24 cells assessed as early apoptotic cells at 1 uM by Annexin V-FITC/propidium iodide based flow cytometric analysis (reference value: 1.79%). It counts as functional.
In series [13] the test system is J82. The series can be described thus: Cell cycle arrest in human J82 cells assessed as accumulation at S phase at 5 uM after 48 hrs by propidium iodide staining based FACS analysis (reference value: 46.79 %). The series is classed as functional. A digest of the protocol:
as §1

For series [14], the target named is Cellular tumor antigen p53 (Homo sapiens) (UniProt P04637). The series can be described thus: Induction of phospho-p53 accumulation in human T24 cells assessed as disruption of Bak-Bcl-xl interaction up to 10 uM by coimmunoprecipitation assay. It counts as cell-based.
In series [15] the test system is T-24. The series can be described thus: Effect on Bcl-xl protein expression in human T24 cells at 1 to 10 uM after 24 hrs by Western bot method. The series is classed as functional, cell-based. A digest of the protocol: as §2
Series [16] has as its system T-24. The series can be described thus: Induction of apoptosis in human T24 cells assessed as increase in bax level up to 10 uM after 24 hrs by Western blot analysis. It counts as functional, cell-based. A digest of the protocol:
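T24 cells (3 × 10^5 per well) grown to 85–95% confluence, then exposed 24 h to 0–10 μM. Whole-cell extracts run on SDS-PAGE and blotted to nitrocellulose. Probed with the indicated antibodies and AP-linked anti-rabbit IgG, with ECL detection. Blots stripped and reprobed for β-actin as loading control.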

Series [17] has as its system T-24. The series is described as follows: Induction of membrane disruption in human T24 cells at 1 to 10 uM after 1 hr by propidium iodide staining based FACS analysis. It counts as functional, cell-based. A digest of the protocol:
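T24 cells exposed 1 h to 1–10 μM, then trypsinised and washed in PBS. Resuspended in 50 μg/mL propidium iodide in PBS and analysed immediately by flow cytometry with a 488 nm argon laser.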

The test system of series [18] is T-24. The series can be described thus: Effect on cell cycle distribution in human T24 cells assessed as late necrotic cells at 1 uM after 1 hr by Annexin V-FITC/propidium iodide staining based FACS analysis (reference value: 1.71%). The series is classed as functional.
For series [19], the system named is HepG2. The series can be described thus: Antitumor activity against human HepG2 cells xenografted in BALB/C nude mouse assessed as tumor growth inhibition at 6 mg/kg, ip administered every 2 days for 16 days relative to control. The series is classed as functional. The following applies: read-out: TGI. A digest of the protocol: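 Male BALB/C nude mice, 6 weeks old, given subcutaneous flank injection of 5 × 10^6 HepG2 cells; tumors of 80−200 mm3 randomized, n = 6/group. Dosing ip every other day, vehicle 5% DMSO in saline (v/v). Tumor length and width measured three times a week, volume V = lw2/2; growth inhibition expressed versus vehicle group. Body weight also recorded.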

Series [20] deals with J82. The series can be described thus: Cell cycle arrest in human J82 cells assessed as accumulation at G1 phase at 10 uM after 48 hrs by propidium iodide staining based FACS analysis (reference value: 42.29 %). The series is classed as functional. A digest of the protocol: as §1
Series [21] has as its system J82. The series is described as follows: Cell cycle arrest in human J82 cells assessed as accumulation at G1 phase at 1 uM after 48 hrs by propidium iodide staining based FACS analysis (reference value: 42.29 %). The series is classed as functional. A digest of the protocol:
as §1

Series [22] relates to T-24. The series is described as follows: Induction of apoptosis in human T24 cells assessed as late apoptotic cells at 5 uM by Annexin V-FITC/propidium iodide based flow cytometric analysis (reference value: 0.193%). It counts as functional.

Active and inactive are the calls of the source. The rule behind the calls is not given here.

Turning to `CN(C)CCNc1nn2c(=O)c3cc(Br)ccc3nc2c2ccccc12`, the outcome in the series on PC-3, in the series on T-24 [15] and with T-24 [17] was inactive. Further, the Activity in the series on T-24 [1] is given as 87.7%; in the series on T-24 [2], 10.6%; in the series with T-24 [4], 83.7%; with Mus musculus it was “Non-Toxic”; in the series with T-24 [5], 0%; with T-24 [6] it was 21.8%. The Activity with T-24 [7] came out at 7%; in the series with J82 [8], 23.67%; in the series on T-24 [9] it was 40.7%; with T-24 [10], 5.29%; with T-24 [12], 4.22%; in the series on J82 [13] it was 44.01%. The Activity in the series with T-24 [18] is 6.54%; in the series on J82 [20], 12.13%; in the series with J82 [21], 48.49%; in the series with T-24 [22] it was 10.2%. For the same molecule, in the series with HepG2 [3], the inhibition in vivo at 12 mg/kg was determined as 61.3%. The outcome (in series [11]; in [14]; in the series with T-24 [16]) was Active. For the same molecule, the inhibition in vivo at 6 mg/kg in the series with HepG2 [19] is 43.6%.
